Experiments:
[1] = molecular target: T1, Thromboxane A2 receptor (Rattus norvegicus) (UniProt P34978); assay: Antagonist activity against TXA2 receptor measured by inhibition of U-46,619-induced contractions of rat aorta; assay type: functional, tissue-based
T1 sequence (whole entry): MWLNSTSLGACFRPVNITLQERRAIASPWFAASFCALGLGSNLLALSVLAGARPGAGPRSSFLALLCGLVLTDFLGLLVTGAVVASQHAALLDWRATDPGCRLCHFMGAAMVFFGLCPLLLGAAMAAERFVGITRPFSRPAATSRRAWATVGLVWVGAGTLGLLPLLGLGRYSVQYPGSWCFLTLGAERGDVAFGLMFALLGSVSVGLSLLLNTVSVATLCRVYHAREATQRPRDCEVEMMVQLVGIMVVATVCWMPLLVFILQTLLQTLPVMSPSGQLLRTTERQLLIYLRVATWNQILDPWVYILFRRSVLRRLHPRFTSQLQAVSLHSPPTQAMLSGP
Summary of the method: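 Spirally cut rat aortic strips held under 1 g resting tension for isometric recording in Krebs-bicarbonate at 37 °C, oxygenated, equilibrated 2 h. Primed with U46619 for 10 min, washed, and rested 1 h. Cumulative U46619 (1–100 nM) contraction curves were run before and after 15 min compound exposure (1 h for footnoted entries) at several concentrations. Antagonism was derived from the shifted curves.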

Thromboxane-A synthase = molecular target: T2, Thromboxane-A synthase (Homo sapiens, UniProt P24557); assay: Activity against human platelet microsome Thromboxane synthase
T2 sequence (P24557 whole entry): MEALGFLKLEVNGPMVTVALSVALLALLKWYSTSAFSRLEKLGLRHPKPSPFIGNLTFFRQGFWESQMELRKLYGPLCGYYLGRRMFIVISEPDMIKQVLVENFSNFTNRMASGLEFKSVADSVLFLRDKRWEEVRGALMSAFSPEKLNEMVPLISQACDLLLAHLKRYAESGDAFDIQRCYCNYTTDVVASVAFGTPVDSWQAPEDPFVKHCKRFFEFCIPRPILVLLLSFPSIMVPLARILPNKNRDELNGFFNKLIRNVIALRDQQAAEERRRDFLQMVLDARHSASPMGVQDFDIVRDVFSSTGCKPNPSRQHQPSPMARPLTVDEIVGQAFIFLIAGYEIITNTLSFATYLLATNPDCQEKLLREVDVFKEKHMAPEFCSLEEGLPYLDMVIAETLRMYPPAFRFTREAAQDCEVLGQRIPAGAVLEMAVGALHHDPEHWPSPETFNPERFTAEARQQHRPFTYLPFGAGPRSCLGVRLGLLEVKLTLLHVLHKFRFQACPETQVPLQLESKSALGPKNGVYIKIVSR

Row | SMILES | pA2 [1] | IC50 (Thromboxane-A synthase) [nM]
1 | O=C(O)CCc1cc(CCNS(=O)(=O)c2ccccc2)cc(Cn2ccnc2)c1 | 7.89 | 18
2 | O=C(O)CCc1cc(CCNS(=O)(=O)c2ccc(Cl)cc2)cc(Cn2ccnc2)c1 | 8.54 | 38
3 | O=C(O)CCc1cc(CCCS(=O)(=O)c2ccccc2)cc(Cc2cccnc2)c1 | 7.8 | 27
4 | CC(O)(c1cccnc1)c1cc(CCNS(=O)(=O)c2ccc(Cl)cc2)cc(CCC(=O)O)c1 (configuration not stated) | 9.07 | 
5 | CC(C)(C)CS(=O)(=O)NCCc1cc(CCC(=O)O)cc(Cc2cccnc2)c1 | 8.1 | 39
6 | CN(CCc1cc(CCC(=O)O)cc(Cc2cccnc2)c1)S(=O)(=O)c1ccc(Cl)cc1 | 6.78 | 54
7 | CCCS(=O)(=O)NCCc1cc(CCC(=O)O)cc(Cc2cccnc2)c1 | 7.71 | 29
8 | O=C(O)CCc1cc(CCNS(=O)(=O)c2ccc(Cl)cc2)cc(Cc2cccnc2)c1 | 9.39 | 
9 | O=C(O)CCc1cc(CCNS(=O)(=O)c2ccc(F)cc2)cc(Cc2cccnc2)c1 | 8.9 | 20
10 | O=C(O)CCn1cc(Cc2cccnc2)c2cc(NS(=O)(=O)c3ccc(F)cc3)ccc21 | 8.85 | 
11 | O=C(O)CCc1cccc(CCNS(=O)(=O)c2ccc(Cl)cc2)c1 | 8.71 | 
12 | O=C(O)CCc1cc(CCNS(=O)(=O)c2ccccc2)cc(Cc2cccnc2)c1 | 8.8 | 45
13 | Cc1c(Cn2ccnc2)c2cc(CCC(=O)O)ccc2n1CCNS(=O)(=O)c1ccc(F)cc1 | 8.8 | 
14 | O=C(O)CCc1cc(CCNS(=O)(=O)c2ccccc2)cc(Oc2cccnc2)c1 | 9.06 | 
15 | O=C(O)CCc1cc(CCS(=O)(=O)c2ccccc2)cc(Cc2cccnc2)c1 | < 6 | 48
16 | O=C(O)CCc1cc(CCNC(=O)c2ccccc2)cc(Cc2cccnc2)c1 | 7.96 | 22
17 | O=C(O)CCc1cc(CCNS(=O)(=O)C2CCCCC2)cc(Cc2cccnc2)c1 | 7.81 | 43
18 | CCN(CC)S(=O)(=O)NCCc1cc(CCC(=O)O)cc(Cc2cccnc2)c1 | 7.43 | 29
19 | Cc1c(Cc2cccnc2)c2cc(CCC(=O)O)ccc2n1CCNS(=O)(=O)c1ccc(F)cc1 | 9.16 | 
20 | O=C(O)CCc1cc(CCNS(=O)(=O)Nc2ccc(Cl)cc2)cc(Cc2cccnc2)c1 | 8.32 | 38
21 | O=C(O)CCc1cc(CCNS(=O)(=O)N2CCCC2)cc(Cc2cccnc2)c1 | 8 | 22
22 | O=C(O)CCn1cc(Cn2ccnc2)c2cc(NS(=O)(=O)c3ccc(F)cc3)ccc21 | 8.2 | 
23 | C=C(c1cccnc1)c1cc(CCNS(=O)(=O)c2ccc(Cl)cc2)cc(CCC(=O)O)c1 | 10 | 
24 | O=C(O)CCc1cc(CCNS(=O)(=O)c2ccc(Cl)cc2)cc(Oc2cccnc2)c1 | 9.4 | 
25 | O=C(O)CCc1cc(CCNS(=O)(=O)N2CCCCC2)cc(Cc2cccnc2)c1 | 7.81 | 43
26 | CN(C)S(=O)(=O)NCCc1cc(CCC(=O)O)cc(Cc2cccnc2)c1 | 7.69 | 22
27 | CC(c1cccnc1)c1cc(CCNS(=O)(=O)c2ccc(Cl)cc2)cc(CCC(=O)O)c1 (configuration not stated) | 10.2 | 
28 | O=C(O)COc1ccc(CCNS(=O)(=O)c2ccccc2)cc1 | 7.09 | 
29 | O=C(O)CCc1cc(CCNS(=O)(=O)c2ccc(Br)cc2)cc(Cc2cccnc2)c1 | 9.44 | 
30 | Cc1ccc(S(=O)(=O)NCCc2cc(CCC(=O)O)cc(Cc3cccnc3)c2)cc1 | 8.98 | 37

From ChEMBL document CHEMBL1130190, “Thromboxane modulating agents. 3. 1H-imidazol-1-ylalkyl- and 3-pyridinylalkyl-substituted 3-[2-[(arylsulfonyl)amino]ethyl]benzenepropanoic acid derivatives as dual thromboxane synthase inhibitor/thromboxane receptor antagonists” (J Med Chem, 1997)
